Measurements from article PMC6911266 (Nature, 2019).
Positions count from the first letter of the chain named.

What was measured:
[1] = test system: P. falciparum 7G8^7G8 parasite line; test: Piperaquine survival assay; type: cell-based, Plasmodium falciparum; details: vs no-drug control
PfCRT 7G8 = target: T1, PfCRT 7G8 (Plasmodium falciparum, UniProt W7FI62); test: Equilibrium dialysis binding, PfCRT variant in nanodiscs; details: for Bmax, binding at pH 5.5 / Bmax, binding at pH 7.5: equilibrium dialysis
T1 sequence (W7FI62 1-424): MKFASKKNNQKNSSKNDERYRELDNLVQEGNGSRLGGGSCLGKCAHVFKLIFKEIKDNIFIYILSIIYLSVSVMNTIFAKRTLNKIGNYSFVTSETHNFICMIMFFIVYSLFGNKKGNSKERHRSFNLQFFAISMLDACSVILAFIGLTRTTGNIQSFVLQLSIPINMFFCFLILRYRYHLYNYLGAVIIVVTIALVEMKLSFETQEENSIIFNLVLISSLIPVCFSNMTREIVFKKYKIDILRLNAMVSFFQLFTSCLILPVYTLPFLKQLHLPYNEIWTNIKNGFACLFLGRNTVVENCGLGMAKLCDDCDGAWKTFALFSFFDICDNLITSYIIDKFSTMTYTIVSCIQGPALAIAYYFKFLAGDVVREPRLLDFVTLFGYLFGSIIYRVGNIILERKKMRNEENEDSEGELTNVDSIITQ

PfCRT 7G8+C350R = target: T2, PfCRT 7G8+C350R (Plasmodium falciparum, UniProt W7FI62, C350R); test: as above; details: for Bmax, binding at pH 5.5 / Bmax, binding at pH 7.5: equilibrium dialysis
T2 sequence (W7FI62 1-424 C350R): T1 sequence (W7FI62 1-424) with C350R

[2] = test system: P. falciparum Dd2^Dd2 parasite line; test: Parasite drug susceptibility assay; type: cell-based, Plasmodium falciparum; details: Plasmodium falciparum, DD2, 72 h
Summary of the method: (§1)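 Asynchronous asexual blood-stage parasites were seeded at 0.3% parasitemia and 1% hematocrit into 2-fold, 10-point test compound dilutions. Incubation was 72 h at 37°C under 5% O2/5% CO2/90% N2. Final parasitemia was read by flow cytometry. IC50 came from nonlinear regression, 4 independent assays in duplicate, with two-tailed Mann-Whitney U tests.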

[3] = test system: P. falciparum Dd2^Dd2 parasite line; test: Piperaquine survival assay; type: cell-based, Plasmodium falciparum; details: vs no-drug control
[4] = test system: P. falciparum WT (3D7) parasite line; test: Piperaquine survival assay; type: cell-based, Plasmodium falciparum; details: vs no-drug control
[5] = test system: P. falciparum parasites with PfCRT haplotypes/mutations; details: cited from earlier work; for Associated Phenotype, mutation C350R: haplotype 7G8+C350R, this study; for Associated Phenotype, mutation C350R / Associated Phenotype, mutation C72S / Associated Phenotype, mutation F145I / Associated Phenotype, mutation G353V / Associated Phenotype, mutation H97Y / Associated Phenotype, mutation I218F / Associated Phenotype, mutation M343L / Associated Phenotype, mutation T93S / Associated Phenotype, mutation A220S / Associated Phenotype, mutation I356T/L / Associated Phenotype, mutation N326S/D / Associated Phenotype, mutation M74I / Associated Phenotype, mutation N75E / Associated Phenotype, mutation Q271E / Associated Phenotype, mutation R371I / Associated Phenotype, mutation K76T: field; for Associated Phenotype, mutation C72S: haplotype 7G8; for Associated Phenotype, mutation C101F: haplotype Dd2+C101F, lab; for Associated Phenotype, mutation F145I: haplotype Dd2+F145I; for Associated Phenotype, mutation G353V: haplotype Dd2+G353V; for Associated Phenotype, mutation H97Y: haplotype Dd2+H97Y; for Associated Phenotype, mutation I218F: haplotype Dd2+I218F; for Associated Phenotype, mutation M343L: haplotype Dd2+M343L; for Associated Phenotype, mutation T93S: haplotype Dd2+T93S; for Associated Phenotype, mutation A220S / Associated Phenotype, mutation I356T/L / Associated Phenotype, mutation N326S/D: haplotype Dd2/7G8; for Associated Phenotype, mutation M74I / Associated Phenotype, mutation N75E / Associated Phenotype, mutation Q271E / Associated Phenotype, mutation R371I: haplotype Dd2; for Associated Phenotype, mutation K76T: haplotype Dd2 and 7G8
[6] = test system: P. falciparum WT (3D7) parasite line; test: Parasite drug susceptibility assay; type: cell-based, Plasmodium falciparum; details: Plasmodium falciparum, 3D7, 72 h
Summary of the method: as §1

PfCRT Dd2 = target: T3, PfCRT Dd2 (Plasmodium falciparum, UniProt Q9N623, A220S/I356T/K76T/M74I/N326S/N75E/Q271E/R371I); test: Equilibrium dialysis binding, PfCRT variant in nanodiscs; details: for Bmax, binding at pH 5.5 / Bmax, binding at pH 7.5: equilibrium dialysis
T3 sequence (Q9N623 1-424 M74I/N75E/K76T/A220S/Q271E/N326S/I356T/R371I): T1 sequence (W7FI62 1-424) with S72C, M74I, N75E, Q271E, D326S, L356T, R371I

[7] = binding at pH 5.5, equilibrium dialysis, pH 5.5
[8] = binding at pH 7.5, equilibrium dialysis, pH 7.5

SMILES: Clc1ccc2c(N3CCN(CCCN4CCN(c5ccnc6cc(Cl)ccc56)CC4)CC3)ccnc2c1 [PPQ, piperaquine]
- PSA 3.125 nM, percent survival ([1]; 3.125 nM PPQ 48 h): 93.8 ± 3.5%
- PSA 6.25 nM, percent survival ([1]; 6.25 nM PPQ 48 h): 87.1 ± 3.5%
- PSA 12.5 nM, percent survival ([1]; 12.5 nM PPQ 48 h): 76.7 ± 5.1%
- PSA 25 nM, percent survival ([1]; 25 nM PPQ 48 h): 48.3 ± 5.5%
- PSA 50 nM, percent survival ([1]; 50 nM PPQ 48 h): 4.9 ± 1.3%
- PSA 100 nM, percent survival ([1]; 100 nM PPQ 48 h): 1.6 ± 0.3%
- PSA 200 nM, percent survival ([1]; 200 nM PPQ 48 h): 1.4 ± 0.2%
- PSA 400 nM, percent survival ([1]; 400 nM PPQ 48 h): 0.66 ± 0.20%
- PSA 800 nM, percent survival ([1]; 800 nM PPQ 48 h): 0.56 ± 0.17%
- PSA 1600 nM, percent survival ([1]; 1600 nM PPQ 48 h): 0.54 ± 0.20%
- Kd (PfCRT 7G8; [7]): 90 ± 20 nM
- Kd (PfCRT 7G8; [8]): 220 ± 40 nM
- Bmax, binding at pH 5.5 (PfCRT 7G8; pH 5.5): 0.40 ± 0.01 mol CQ/mol PfCRT
- Bmax, binding at pH 7.5 (PfCRT 7G8; pH 7.5): 0.40 ± 0.02 mol CQ/mol PfCRT
- Kd (PfCRT 7G8+C350R; [7]): 210 ± 30 nM
- Kd (PfCRT 7G8+C350R; [8]): 250 ± 40 nM
- Bmax, binding at pH 5.5 (PfCRT 7G8+C350R; pH 5.5): 0.39 ± 0.02 mol CQ/mol PfCRT
- Bmax, binding at pH 7.5 (PfCRT 7G8+C350R; pH 7.5): 0.41 ± 0.02 mol CQ/mol PfCRT
- fold increase in Kd compared with 7G8 parental isoform (PfCRT 7G8+C350R; pH 5.5): ~ 2 fold
- IC50 [2]: 18.3 ± 1.9 nM
- PSA 3.125 nM, percent survival ([3]; 3.125 nM PPQ 48 h): 95.9 ± 2.1%
- PSA 6.25 nM, percent survival ([3]; 6.25 nM PPQ 48 h): 83.6 ± 6.1%
- PSA 12.5 nM, percent survival ([3]; 12.5 nM PPQ 48 h): 67.7 ± 11.9%
- PSA 25 nM, percent survival ([3]; 25 nM PPQ 48 h): 35.3 ± 12.2%
- PSA 50 nM, percent survival ([3]; 50 nM PPQ 48 h): 7.6 ± 3.3%
- PSA 100 nM, percent survival ([3]; 100 nM PPQ 48 h): 1.7 ± 0.2%
- PSA 200 nM, percent survival ([3]; 200 nM PPQ 48 h): 1.1 ± 0.10%
- PSA 400 nM, percent survival ([3]; 400 nM PPQ 48 h): 1.1 ± 0.24%
- PSA 800 nM, percent survival ([3]; 800 nM PPQ 48 h): 0.89 ± 0.16%
- PSA 1600 nM, percent survival ([3]; 1600 nM PPQ 48 h): 0.87 ± 0.10%
- PSA 3.125 nM, percent survival ([4]; 3.125 nM PPQ 48 h): 81.2 ± 19.6%
- PSA 6.25 nM, percent survival ([4]; 6.25 nM PPQ 48 h): 12.1 ± 6.8%
- PSA 12.5 nM, percent survival ([4]; 12.5 nM PPQ 48 h): 7.2 ± 1.5%
- PSA 25 nM, percent survival ([4]; 25 nM PPQ 48 h): 11.0 ± 1.7%
- PSA 50 nM, percent survival ([4]; 50 nM PPQ 48 h): 4.9 ± 1.1%
- PSA 100 nM, percent survival ([4]; 100 nM PPQ 48 h): 1.3 ± 0.35%
- PSA 200 nM, percent survival ([4]; 200 nM PPQ 48 h): 1.2 ± 0.54%
- PSA 400 nM, percent survival ([4]; 400 nM PPQ 48 h): 0.61 ± 0.19%
- PSA 800 nM, percent survival ([4]; 800 nM PPQ 48 h): 0.62 ± 0.16%
- PSA 1600 nM, percent survival ([4]; 1600 nM PPQ 48 h): 0.51 ± 0.17%
- Associated Phenotype, mutation C350R [5]: R low
- Associated Phenotype, mutation C72S [5]: S
- Associated Phenotype, mutation C101F [5]: R
- Associated Phenotype, mutation F145I [5]: R
- Associated Phenotype, mutation G353V [5]: R mod.
- Associated Phenotype, mutation H97Y [5]: PPQ-R (CQ-R)
- Associated Phenotype, mutation I218F [5]: R
- Associated Phenotype, mutation M343L [5]: R low
- Associated Phenotype, mutation T93S [5]: PPQ-R (CQ-R)
- Associated Phenotype, mutation A220S [5]: S
- Associated Phenotype, mutation I356T/L [5]: S
- Associated Phenotype, mutation N326S/D [5]: S
- Associated Phenotype, mutation M74I [5]: S
- Associated Phenotype, mutation N75E [5]: S
- Associated Phenotype, mutation Q271E [5]: S
- Associated Phenotype, mutation R371I [5]: S
- Associated Phenotype, mutation K76T [5]: S
- IC50 [6]: 16.2 ± 1.3 nM
- Kd (PfCRT Dd2; [7]): 80 ± 10 nM
- Kd (PfCRT Dd2; [8]): 220 ± 30 nM
- Bmax, binding at pH 5.5 (PfCRT Dd2; pH 5.5): 0.39 ± 0.01 mol CQ/mol PfCRT
- Bmax, binding at pH 7.5 (PfCRT Dd2; pH 7.5): 0.39 ± 0.02 mol CQ/mol PfCRT

SMILES: CCN(CC)CCCC(C)Nc1ccnc2cc(Cl)ccc12 (stereo not drawn) [CQ, chloroquine]
- Kd (PfCRT 7G8; [7]): 210 ± 60 nM
- Kd (PfCRT 7G8; [8]): 280 ± 60 nM
- Bmax, binding at pH 5.5 (PfCRT 7G8; pH 5.5): 0.40 ± 0.03 mol CQ/mol PfCRT
- Bmax, binding at pH 7.5 (PfCRT 7G8; pH 7.5): 0.38 ± 0.02 mol CQ/mol PfCRT
- Kd (PfCRT 7G8+C350R; [7]): 130 ± 30 nM
- Kd (PfCRT 7G8+C350R; [8]): 300 ± 60 nM
- Bmax, binding at pH 5.5 (PfCRT 7G8+C350R; pH 5.5): 0.37 ± 0.02 mol CQ/mol PfCRT
- Bmax, binding at pH 7.5 (PfCRT 7G8+C350R; pH 7.5): 0.42 ± 0.03 mol CQ/mol PfCRT
- IC50 [2]: 143 ± 21.8 nM
- Associated Phenotype, mutation C350R [5]: S
- Associated Phenotype, mutation C72S [5]: R
- Associated Phenotype, mutation C101F [5]: S
- Associated Phenotype, mutation F145I [5]: S
- Associated Phenotype, mutation G353V [5]: S
- Associated Phenotype, mutation H97Y [5]: PPQ-R (CQ-R)
- Associated Phenotype, mutation I218F [5]: R low
- Associated Phenotype, mutation M343L [5]: S
- Associated Phenotype, mutation T93S [5]: PPQ-R (CQ-R)
- Associated Phenotype, mutation A220S [5]: R
- Associated Phenotype, mutation I356T/L [5]: R
- Associated Phenotype, mutation N326S/D [5]: R
- Associated Phenotype, mutation M74I [5]: R
- Associated Phenotype, mutation N75E [5]: R
- Associated Phenotype, mutation Q271E [5]: R
- Associated Phenotype, mutation R371I [5]: R
- Associated Phenotype, mutation K76T [5]: R
- IC50 [6]: 12.2 ± 0.5 nM
- Kd (PfCRT Dd2; [7]): 200 ± 40 nM
- Kd (PfCRT Dd2; [8]): 310 ± 40 nM
- Bmax, binding at pH 5.5 (PfCRT Dd2; pH 5.5): 0.42 ± 0.04 mol CQ/mol PfCRT
- Bmax, binding at pH 7.5 (PfCRT Dd2; pH 7.5): 0.38 ± 0.01 mol CQ/mol PfCRT
